Data set [1] concerns Human immunodeficiency virus 1. Briefly: Antiviral activity against Human immunodeficiency virus 1 3B infected in human MT4 cells assessed as inhibition of virus-induced cytopathogenicity after 4 days by MTT assay. It counts as functional, organism-based. The settings on record: MT4, 96 h. The gist of the method:
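MT-4 cells (1 × 10^4 per well) in RPMI with or without serial compound dilutions, acutely infected with HIV-1 at m.o.i. 0.01 (100 CCID50). After 4-day incubation at 37 °C, protection from virus-induced cytopathogenicity was read as cell viability by MTT. Compounds were made as 100 mM DMSO stocks and diluted in medium.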
(In general: Protection from cytopathic effect is a common read-out in antiviral testing.)

Data set [2] in a line: Cytotoxicity against human MT4 cells after 96 hrs by MTT assay. The class given is cell-based. The gist of the method: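 Exponentially growing MT-4 cells seeded at 1 × 10^5 cells/ml in RPMI-1640 with 10 % FBS and penicillin/streptomycin. Incubated at 37 °C, 5 % CO2, with or without serial compound dilutions (100 mM DMSO stocks diluted in medium), run in parallel with the antiviral test. Viability by MTT after 96 h.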
(In general: Tetrazolium dyes change colour on reduction, which living cells bring about.)

With `O=c1c2ccccc2c2c(-c3ccccc3)c3c(=O)n(CCCCN4CCN(c5ccccc5)CC4)c(=O)c3c(-c3ccccc3)c12`, the EC50 in data set [1] was > 100 µM. Also, the CC50 at 96 h in data set [2] is > 100 µM.
Take `O=c1c2ccccc2c2c(-c3ccccc3)c3c(=O)n(CCCCN4CCN(c5ccccc5F)CC4)c(=O)c3c(-c3ccccc3)c12`: in data set [1], the EC50 was > 100 µM. Besides, in data set [2], the CC50 at 96 h was > 100 µM.
With `O=c1c2ccccc2c2c(-c3ccccc3)c3c(=O)n(CCCCN4CCN(c5ccccc5Cl)CC4)c(=O)c3c(-c3ccccc3)c12`, the concentration for a half-maximal effect (EC50) in data set [1] is > 100 µM. For the same compound, the CC50 at 96 h in data set [2] was > 100 µM.
For `O=c1c2ccccc2c2c(-c3ccccc3)c3c(=O)n(CCCCN4CCN(c5ccc(Cl)cc5)CC4)c(=O)c3c(-c3ccccc3)c12`, the half-maximal effective concentration (EC50) in data set [1] was > 100 µM. For the same compound, the CC50 at 96 h in data set [2] was > 100 µM.
For the compound `O=c1c2ccccc2c2c(-c3ccccc3)c3c(=O)n(CCCCN4CCN(c5ccc(F)cc5)CC4)c(=O)c3c(-c3ccccc3)c12`, the EC50 in data set [1] was > 100 µM. In addition, the half-maximal cytotoxic concentration (CC50) at 96 h in data set [2] was > 100 µM.
On to `O=c1c2ccccc2c2c(-c3ccccc3)c3c(=O)n(CCCCN4CCN(c5ccccn5)CC4)c(=O)c3c(-c3ccccc3)c12`, for which the EC50 in data set [1] was > 100 µM. The CC50 at 96 h in data set [2] is > 100 µM.
Regarding `O=c1c2ccccc2c2c(-c3ccccc3)c3c(=O)n(CCCCN4CCN(CCc5ccccc5C(F)(F)F)CC4)c(=O)c3c(-c3ccccc3)c12`, the concentration giving a half-maximal response (EC50) in data set [1] was > 9 µM. The CC50 at 96 h in data set [2] was determined as 9 µM.
As for `O=c1[nH]c(=O)c2c(-c3ccccc3)c3c(c(-c4ccccc4)c12)c(=O)c1ccccc13`, the EC50 in data set [1] was > 9 µM.

For orientation: EC50 means the concentration needed to bring the measured effect to its halfway point. A word on the CC50: it is the concentration that lowers cell viability or growth by half. A low value points to greater toxicity to the cells.

The values are drawn from ChEMBL document CHEMBL2429760, “Synthesis and structure evaluation of new complex butylarylpiperazin-1-yl derivatives” (Med Chem Res, 2013).
